Laboratory results published in ChEMBL document CHEMBL1268843, “Synthesis, NMR characterization and divergent biological actions of 2'-hydroxy-ceramide/dihydroceramide stereoisomers in MCF7 cells” (Bioorg Med Chem, 2010).

Tests used:
MCF7 [1] = test: Metabolic stability in human MCF7 cells assessed as cellular C16-dihydroceramide levels after 24 hrs by LC-MS/MS analysis; assay type: ADME, cell-based; conditions: mcf7, 24 h
Summary of the method: (§1)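 MCF7 cells grown in parallel with proliferation sets, treated with compound in ethanol (<0.1%) for 24 h (or time course at 10 μM); Bligh & Dyer lipid extracts analysed by LC-MS/MS on triple quadrupole in positive-ion MRM; quantified against spiked-matrix calibration curves with internal standard, linear regression; levels normalized to phospholipid (pmol/nmol Pi), compared with control cells.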

MCF7 [2] = test: Metabolic stability in human MCF7 cells assessed as cellular dihydroceramide levels at up to 5 uM after 24 hrs by LC-MS/MS analysis; assay type: ADME, cell-based; conditions: mcf7, 24 h; summary of the method: as §1
MCF7 [3] = test: Antiproliferative activity against human MCF7 cells after 24 hrs by trypan blue exclusion assay; assay type: functional, cell-based; conditions: MCF7, 24 h
MCF7 [4] = test: Metabolic stability in human MCF7 cells assessed as cellular dihydrsphingosine levels at 40 uM after 24 hrs by LC-MS/MS analysis relative to control; assay type: ADME, cell-based; conditions: mcf7, 24 h; summary of the method: as §1
MCF7 [5] = test: Metabolic stability in human MCF7 cells assessed as cellular dihydroceramide levels at up to 10 uM after 24 hrs by LC-MS/MS analysis; assay type: ADME, cell-based; conditions: mcf7, 24 h; summary of the method: as §1
MCF7 [6] = test: Antiproliferative activity against human MCF7 cells assessed as inhibition of cell growth at 10 uM after 24 hrs by trypan blue exclusion assay; assay type: functional, cell-based
MCF7 [7] = test: Metabolic stability in human MCF7 cells assessed as cellular dihydroceramide levels at 40 uM after 24 hrs by LC-MS/MS analysis; assay type: ADME, cell-based; conditions: mcf7, 24 h; summary of the method: as §1
MCF7 [8] = test: Metabolic stability in human MCF7 cells assessed as cellular sphingosine levels at up to 25 uM after 24 hrs by LC-MS/MS analysis; assay type: ADME, cell-based; conditions: mcf7, 24 h; summary of the method: as §1
MCF7 [9] = test: Metabolic stability in human MCF7 cells assessed as cellular ceramide levels at up to 25 uM after 24 hrs by LC-MS/MS analysis; assay type: ADME, cell-based; conditions: mcf7, 24 h; summary of the method: as §1
MCF7 [10] = test: Metabolic stability in human MCF7 cells assessed as C16-ceramide levels at 10 uM after 24 hrs by LC-MS/MS analysis relative to control; assay type: ADME, cell-based; conditions: mcf7, 24 h; summary of the method: as §1
MCF7 [11] = test: Metabolic stability in human MCF7 cells assessed as C14-ceramide levels at 10 uM after 24 hrs by LC-MS/MS analysis relative to control; assay type: ADME, cell-based; conditions: mcf7, 24 h; summary of the method: as §1
MCF7 [12] = test: Metabolic stability in human MCF7 cells assessed as endogenous sphingosine levels at 10 uM after 24 hrs by LC-MS/MS analysis; assay type: ADME, cell-based; conditions: mcf7, 24 h; summary of the method: as §1
MCF7 [13] = test: Metabolic stability in human MCF7 cells assessed as cellular ceramide levels at 10 uM after up to 30 hrs by LC-MS/MS analysis; assay type: ADME, cell-based; conditions: mcf7, 30 h; summary of the method: as §1
MCF7 [14] = test: Metabolic stability in human MCF7 cells assessed as C18-ceramide levels at 10 uM after 24 hrs by LC-MS/MS analysis relative to control; assay type: ADME, cell-based; conditions: mcf7, 24 h; summary of the method: as §1
MCF7 [15] = test: Metabolic stability in human MCF7 cells assessed as ceramide species levels at up to 5 uM after 24 hrs by LC-MS/MS analysis; assay type: ADME, cell-based; conditions: mcf7, 24 h; summary of the method: as §1
MCF7 [16] = test: Metabolic stability in human MCF7 cells assessed as endogenous 2-OH-ceramide levels at 2.5 to 20 uM after 24 hrs by LC-MS/MS analysis; assay type: ADME, cell-based; conditions: mcf7, 24 h; summary of the method: as §1
MCF7 [17] = test: Metabolic stability in human MCF7 cells assessed as C24:1-ceramide levels at 20 uM after 24 hrs by LC-MS/MS analysis relative to control; assay type: ADME, cell-based; conditions: mcf7, 24 h; summary of the method: as §1
MCF7 [18] = test: Metabolic stability in human MCF7 cells assessed as C18-ceramide levels at 20 uM after 24 hrs by LC-MS/MS analysis relative to control; assay type: ADME, cell-based; conditions: mcf7, 24 h; summary of the method: as §1
MCF7 [19] = test: Metabolic stability in human MCF7 cells assessed as C14-ceramide levels at 20 uM after 24 hrs by LC-MS/MS analysis relative to control; assay type: ADME, cell-based; conditions: mcf7, 24 h; summary of the method: as §1
MCF7 [20] = test: Metabolic stability in human MCF7 cells assessed as C24-ceramide levels at 20 uM after 24 hrs by LC-MS/MS analysis relative to control; assay type: ADME, cell-based; conditions: mcf7, 24 h; summary of the method: as §1
MCF7 [21] = test: Metabolic stability in human MCF7 cells assessed as C16-ceramide levels at 20 uM after 24 hrs by LC-MS/MS analysis relative to control; assay type: ADME, cell-based; conditions: mcf7, 24 h; summary of the method: as §1

SMILES	IC50 (MCF7 [3]) [µM]	Stability (MCF7 [4])	Stability (MCF7 [5])	fold change (FC) (MCF7 [1])	fold change (FC) (MCF7 [4])	fold change (FC) (MCF7 [7])	Stability (MCF7 [8])	Stability (MCF7 [9])	Stability (MCF7 [13])	Stability (MCF7 [16])	fold change (FC) (MCF7 [17])	fold change (FC) (MCF7 [18])	fold change (FC) (MCF7 [19])	fold change (FC) (MCF7 [20])	fold change (FC) (MCF7 [21])	other results
CCCCCCCCCCCCCCC[C@@H](O)[C@H](CO)NC(=O)[C@H](O)CCCC	8	Stable	Stable													Stability (MCF7 [1]): Stable; Stability (MCF7 [2]): Stable
CCCCCCCCCCCCCCC[C@@H](O)[C@H](CO)NC(=O)CCCCC	38		Stable	13	5	7										Stability (MCF7 [6]): Stable
CCCCCCCCCCCCC/C=C/[C@@H](O)[C@H](CO)NC(=O)[C@H](O)CCCC							Stable	Stable	Stable	Stable						fold change (FC) (MCF7 [10]): 1.7; fold change (FC) (MCF7 [11]): 3; Stability (MCF7 [12]): Stable; fold change (FC) (MCF7 [14]): 5; Stability (MCF7 [15]): Stable
CCCCCCCCCCCCC/C=C/[C@@H](O)[C@H](CO)NC(=O)[C@@H](O)CCCC							Stable	Stable	Stable	Stable	4	30	20	2	7	
CCCCCCCCCCCCCCC[C@@H](O)[C@H](CO)NC(=O)[C@@H](O)CCCC	12	Unstable	Stable	25	16	19										
CCCCCCCCCCCCC/C=C/[C@@H](O)[C@H](CO)NC(=O)CCCCC	12										5	80	40	0.2	20	
